Results from different studies.
Lines come from different studies, so protocols differ.
Target: D(2) dopamine receptor (DRD2, Homo sapiens, UniProt P14416)

| SMILES | test | system | setting | quantity | value |
| --- | --- | --- | --- | --- | --- |
| O=C1c2ccccc2CCN1CCCCN1CCN(c2cccc(Cl)c2Cl)CC1 | ligand displacement, radioligand |  | 10 µM | inhibition | 99.3% |
| Cc1cc(NC(=O)c2cccc(S(F)(F)(F)(F)F)c2)cc(-n2ccn3nc(-c4cccnc4)cc23)c1 | ligand displacement, radioligand |  | 10 µM | inhibition | 12.3% |
| CCc1ccc(N2CCN(CC(O)COc3ccc(C(C)=O)cc3OC)CC2)cc1 (stereo not shown) | enzyme activity, inhibitor |  | 10 µM | inhibition | 11.2% |
| O=C(CN1CCO[C@@H](COc2ccccn2)C1)N1CCc2ccccc21 | ligand displacement, radioligand |  | 10 µM | inhibition | -15.6% |
| CNc1nc2cc(OCCCCN3CCN(c4cccc5ccc(C)nc45)CC3)ccc2s1 | β-arrestin recruitment, agonist | HTLA |  | Emax | < 20% |
| Cc1cccc(N2CCN(CC(O)COc3ccc4ccccc4c3)CC2)c1C (stereo not shown) | enzyme activity, inhibitor |  | 10 µM | inhibition | 24.4% |
| CCOc1cc(N2C3COCC2CN(C(=O)[C@H]2C[C@H](O)CN2c2ccc(Cl)cc2)C3)ccc1Cl | cell-free assay |  | 10 µM | inhibition | 7.26% |
| O=C(CN1CCN(c2ccc(F)cc2)CC1)Nc1cc(Cl)cc(Cl)c1 | enzyme activity, inhibitor |  | 10 µM | inhibition | 13.6% |
| Cc1ccc(OC[C@@H]2CN(CCN3CCc4ccccc43)CCO2)cn1 | ligand displacement, radioligand |  | 10 µM | inhibition | 18.8% |
| CC(C)c1nc2cc(OCCCCN3CCN(c4cccc5c4OCCN5)CC3)ccc2s1 | β-arrestin recruitment, agonist | HTLA |  | Emax | 36% |
| Cc1cc(C)cc(NC(=O)CN2CCN(C(=O)c3ccco3)CC2)c1 | enzyme activity, inhibitor |  | 10 µM | inhibition | 8.3% |
| O=C(NCc1ncc(C(F)(F)F)cc1Cl)c1ccc2c(c1)C1(CCS(=O)(=O)CC1)[C@@H](C1CC1)N2S(=O)(=O)c1ccc(F)cc1 | ligand displacement |  | 10 µM | inhibition | -8.4% |
| COc1cc(OC)c(OC)cc1CN1CCN(Cc2c[nH]c3ccccc23)CC1 | enzyme activity, inhibitor |  | 10 µM | inhibition | 34.6% |
| COc1cccc(OC[C@@H]2CN(CCN3CCc4ccccc43)CCO2)c1 | ligand displacement, radioligand |  | 10 µM | inhibition | 36.5% |
| Nc1nonc1C(=O)NCCNCc1cccc(OCc2ccccc2F)c1 | enzyme activity, inhibitor |  | 10 µM | inhibition | 6.52% |
| CC(=O)Nc1c(C(C)=O)c(=O)n(C)c2nc(-c3ccc(Cl)cc3Cl)c(-c3ccc(Cl)cc3)cc12 | cell-free assay |  | 10 µM | inhibition | 5.73% |
| Clc1cncc(OC[C@@H]2CN(CCN3CCc4ccccc43)CCO2)c1 | ligand displacement, radioligand |  | 10 µM | inhibition | 60% |
| CC(=O)C1=C(C)N(c2cccc(C(F)(F)F)c2)C(=O)N[C@H]1c1ccc(C#N)nc1 | ligand displacement |  | 10 µM | inhibition | -1.53% |
| O=C(CN1CCO[C@H](COc2ccccc2)C1)N1CCc2ccccc21 | ligand displacement, radioligand |  | 10 µM | inhibition | 13.6% |
| CN1CCN(C(=O)C(C)(C)c2ccc(C(=O)Nc3cn4cc(-c5cc(C(C)(C)C)cc(C(C)(C)C)c5)ccc4n3)cc2)CC1 | ligand displacement |  | 10 µM | inhibition | 57.5% |
| O=C(CCCN1CCC(O)(c2ccc(Br)cc2)CC1)c1ccc(F)cc1 | binding |  |  | kon | 2.67e+06 M⁻¹ s⁻¹ |
| Cc1cc(Nc2nccc(C)n2)cc(-c2cnc([C@@]3(O)CC[C@H](C(=O)O)C(C)(C)C3)s2)c1 | ligand displacement |  | 10 µM | inhibition | -3.52% |
| Cc1ccnc(OC[C@H]2CN(CC(=O)N3CCc4ccccc43)CCO2)c1 | ligand displacement, radioligand |  | 10 µM | inhibition | -7.3% |
| CS(=O)(=O)c1cc(C2(NC(=O)c3cncc4c3cnn4-c3ccc(F)cc3)CC2)ccn1 | cell-free assay |  | 10 µM | inhibition | 6.62% |
| NS(=O)(=O)c1ccc(CCNCc2ccc(OCc3cccs3)cc2)cc1 | enzyme activity, inhibitor |  | 10 µM | inhibition | 23.9% |
